This is a sample that favours compounds with a hit; in the whole collection about 0.58% have one here.
V1aR counter: agonists of human V1a receptor, primary screen, counter-screen for OXTR agonist project, fluorescence, CHO-V1R cells; Vasopressin V1a receptor (Homo sapiens), P37288; activation, % at 3 µM; 0.25% of 320,000 active; Fluo-8 calcium fluorescence, agonist mode; 0% DMSO, 100% 3 nM vasopressin;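 active means activation above the mean activation of all tested compounds plus 3 SD, per screening run, cut at about 20% in these data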;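 further: signal is peak over basal fluorescence ratio across a 100 second FLIPR read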
TRPML3 agonist: human TRPML3 channel agonists, primary screen, cell-based, HEK293 TRPML3-YFP, Fluo-8 calcium fluorescence, 3 µM; Mucolipin-3 (Homo sapiens), Q8TDD5; AID 1448, 2008; 100% = the carbachol control signal; 0.29% of 220,000 active; activation, % at 3 µM;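 active means activation above its plate's cutoff, the mean activation of the plate's test wells plus 3 SD, cut at about 12% in these data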;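 further: 0% = DMSO only wells and 100% = carbachol wells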
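Test system: HEK293 cells stably carrying human TRPML3-YFP; Doses: single dose, 3 µM final nominal compound, 0.3% DMSO final; Schedule: dye loading 1 h 37 °C then 30 min ambient, 125 s read; Technique: Fluo-8 calcium fluorescence; Benchmarks: high control carbachol 87 µM, low control DMSO.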
OXTR potentiator: human OXTR potentiators, primary screen, fluorescence, CHO-OTR cells, Fluo-8 calcium; activation, % at 3 µM; Oxytocin receptor (Homo sapiens), P30559; Fluo-8 calcium fluorescence, potentiator mode; 0% = oxytocin EC15, 100% = EC100; 0.061% of 320,000 active;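 active means activation above that plate's cutoff, the mean activation of tested compounds plus 3 SD, cut at about 6.6% in these data, passing the limit was not always enough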;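 further: 100% uses oxytocin at 75 nM as the full agonist control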
Target sequence (P30559 whole entry, looked up): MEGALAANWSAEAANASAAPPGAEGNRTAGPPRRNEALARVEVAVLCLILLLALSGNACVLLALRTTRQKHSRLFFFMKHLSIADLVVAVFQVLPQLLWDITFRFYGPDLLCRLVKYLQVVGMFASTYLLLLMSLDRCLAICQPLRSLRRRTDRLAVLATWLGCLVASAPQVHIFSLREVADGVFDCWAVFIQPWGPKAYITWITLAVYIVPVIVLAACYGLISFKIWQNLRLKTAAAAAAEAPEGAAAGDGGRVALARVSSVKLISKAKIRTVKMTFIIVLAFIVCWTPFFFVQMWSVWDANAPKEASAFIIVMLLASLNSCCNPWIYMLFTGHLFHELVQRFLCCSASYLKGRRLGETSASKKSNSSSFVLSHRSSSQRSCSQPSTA
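Measured by – Fluo-8 calcium dye fluorescence · Test system – human OTR in CHO cells · Dosing – one concentration, 3.0 µM compound · Controls – EC15 oxytocin alone as 0%, 75 nM oxytocin as 100% · Evaluation – normalized max/min fluorescence ratio, % activation · Timing – 6 min pre-incubation, 100 s read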
OXTR ag: human OXTR agonists, primary screen, fluorescence, CHO-OTR cells, Fluo-8 calcium. 0.32% of 320,000 active. AID 2435, 2010. activation, % at 3 µM. Fluo-8 calcium fluorescence; normalized: DMSO 0%, oxytocin 100%;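 active means activation above the mean of all tested compounds plus 3 SD, cutoff set per screening run, cut at about 20% in these data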;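 further: peak over basal fluorescence ratio from a 100 s FLIPR kinetic read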
TRPN1 ag: zebrafish TRPN1 channel agonists, primary screen, cell-based, HEK293, calcium fluorescence; transient receptor potential cation channel N1 (TRPN1/NompC), Danio rerio; HEK293 zebrafish TRPN1-YFP, Fluo-8 calcium fluorescence; 100% = response to 87 µM carbachol; activation, % at 3 µM; 0.18% of 220,000 active; AID 1424, 2008;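 active means activation above its plate's cutoff, the mean activation of test wells on that plate plus 3 SD, cut at about 19% in these data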;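 further: 0% = DMSO alone and 100% = 87 µM carbachol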
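System: zebrafish TRPN1-YFP in HEK293 cells / Dosing: 3 µM single point / Timing: dye loading 1 h at 37 °C, then 30 min room temperature / Signal: Fluo-8 calcium fluorescence, excitation 470-495 nm, emission 515-575 nm / Read-out basis: percent activation from peak over basal fluorescence ratio, control-normalized / Control set: high carbachol 87 µM, low DMSO alone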
TRPN1 counter: zebrafish TRPN1 channel agonists, counter-screen for TRPML3 agonist project, cell-based, HEK293 TRPN1-YFP, Fluo-8 calcium; shares compounds with TRPML3 agonist; Fluo-8 calcium fluorescence; scaled: carbachol wells 100%, DMSO wells 0%; activation, % at 3 µM; 10% of 310 active;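 active means mean activation over replicates above a set limit taken from the earlier TRPN1 channel primary screen, cut at about 19% in these data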;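 further: 100% = carbachol and 0% = 0.3% DMSO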
TRPML3 confirm: human TRPML3 channel agonists, confirmation, cell-based, HEK293 TRPML3-YFP, Fluo-8 calcium, triplicate | activation, % at 3 µM | AID 1526, 2009 | Fluo-8 calcium fluorescence; 100% set by carbachol, 0% by DMSO | shares compounds with TRPML3 agonist | 80% of 310 active;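 active means activation above a set limit derived from the earlier primary screen, cut at about 12% in these data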
* marks the source's active call; other numbers are inactive results; . = not tested or not shown.

SMILES	V1aR counter	TRPML3 agonist	OXTR potentiator	OXTR ag	TRPN1 ag	TRPN1 counter	TRPML3 confirm
CCCCc1ncc(CN2CCC(CC3CCCCO3)(C(=O)OCC)CC2)[nH]1 (stereo not drawn)	-0.2	0.5	-11.2	-1.0	-1.1	.	.
N#CCCN(C(=O)COC(=O)c1cc2ccccc2oc1=O)c1ccccc1	0.1	.	-0.4	0.4	.	.	.
Cc1c(NC(=S)NC(=O)c2sc3ccccc3c2Cl)cccc1C(=O)O	0.2	1.1	-11.8	-0.8	1.2	.	.
O=S(=O)(c1ccc2ccccc2c1)N1CCCCC1	-0.9	15.9*	-0.5	-2.0	0.5	0.4	12.3*
O=[N+]([O-])/C=C\c1ccc(N2CCCC2)c(F)c1	.	12.9*	.	.	11.5	27.3*	22.9*
CCOC(=O)C1CCCN(C2=NC(=O)/C(=C/c3ccc(N(C)C)cc3)S2)C1 (stereo not drawn)	34.2*	.	-23.4	35.4*	.	.	.
COc1cc(OC)c2c(-c3ccccc3)cc(=O)oc2c1C(CCN1CCCC(C)C1)c1ccc(N(C)C)cc1 (stereo not drawn)	1.4	.	-0.1	4.4	.	.	.
CCOC(=O)CC1C(=O)NCCN1c1nc2c(C)cccn2c(=O)c1/C=C1\SC(=S)N(CC(C)C)C1=O (stereo not drawn)	.	11.7*	.	.	36.0*	.	.
Cc1ccc(NC(=O)CNCCCN2CCOCC2)cc1S(=O)(=O)N1CCCCC1	0.3	1.0	-4.0	1.0	1.0	.	.
Cc1ccc(NC(=O)c2cnc(N3CCN(c4ccccn4)CC3)c3ccccc23)c(Br)c1	10.9	25.1*	-10.7	-0.8	2.8	3.9	47.6*
O=C(O)c1ccc(N/N=C/C=C/c2ccc([N+](=O)[O-])o2)cc1	41.1*	.	-7.8	29.3*	.	.	.
CC(C)=NOC(=O)c1c(C)noc1-c1snnc1C	1.0	1.1	0.2	-0.5	0.9	.	.
CC(=O)Nc1ccc(NC(=O)C(C)OC(=O)CCCOc2ccc(Cl)cc2C)cc1 (stereo not drawn)	1.2	.	-16.1	1.1	.	.	.
COc1cccc(CNC(=O)CCC2CCCN(C(=O)C3CCOCC3)C2)c1 (stereo not drawn)	-0.9	0.6	-17.2	-0.6	-0.3	.	.
CC1CCCCC12NC(=O)N(CC(=O)c1ccc(Cl)s1)C2=O (stereo not drawn)	-0.9	.	1.9	-0.3	.	.	.
O=C(Nc1ccncc1)c1cc(S(=O)(=O)N2CCOCC2)ccc1Cl	0.8	.	-1.8	0.6	.	.	.
COc1ccc(OC)c(/C=N/NC(=O)Cc2nc3ccccc3[nH]2)c1	0.4	0.5	-0.7	0.4	0.6	.	.
Cc1nn(C(C)(C)C)c(OC(=O)C2CCCC2)c1S(=O)(=O)c1ccccc1	.	15.5*	.	.	0.2	-0.7	23.3*
CCOC(=O)[C@H]1[C@H]2COc3cc(OC)ccc3[C@@H]2N2C(=O)CN(Cc3ccc(OC)cc3)C(=O)[C@@]12C	0.2	.	0.4	-0.3	.	.	.
S=C(NC1CCCCC1)N1CCOCCOCCN(C(=S)NC2CCCCC2)CCOCC1	0.0	18.1*	-11.2	-3.9	0.8	-0.8	33.0*
COc1ccc(CCN(C)C2CCCN(C(=O)Cn3cnnn3)C2)cc1OC (stereo not drawn)	2.5	.	-8.4	-0.2	.	.	.
COc1ccc(-c2nc(CS(=O)(=O)CC(=O)NCc3ccccc3OC)c(C)o2)cc1	2.8	.	-4.4	0.7	.	.	.
CCOC(=O)C1CCCN(C2=NC(=O)/C(=C/c3ccc(OC)cc3)S2)C1 (stereo not drawn)	0.9	.	-1.5	-1.7	.	.	.
COc1ccccc1C(=O)NNC(=S)NC(=O)c1cccs1	50.7*	.	-17.0	29.7*	.	.	.

High-throughput results: PubChem BioAssay, The Scripps Research Institute Molecular Screening Center
